Assay results taken from article PMC4259821 (European journal of pharmacology, 2014).
Counter-ions that a name gives are not always drawn.

What was measured:
ICSS in rats = experiment: Intracranial self-stimulation; assay type: in vivo, rat; conditions: i.p.
CaV 3.2 = CaV 3.2 (Homo sapiens, UniProt O95180); experiment: Calcium voltage channel 3.2 calcium mobilization assay; assay type: cell-based
[1] = tested on: food-maintained responding; conditions: rats, ref Schmoutz et al., 2012, cited from earlier work
mu opioid receptor = mu opioid receptor (Homo sapiens, UniProt P35372); experiment: Calcium mobilization assay, mu opioid receptor; assay type: cell-based
CB1 = CB1 (Homo sapiens, UniProt P21554); experiment: Calcium mobilization assay, CB1; assay type: cell-based
delta opioid receptor = delta opioid receptor (Homo sapiens, UniProt P41143); experiment: Calcium mobilization assay, delta opioid receptor; assay type: cell-based
5HT1A = target: T1, 5HT1A (Homo sapiens, UniProt P08908); experiment: Calcium mobilization assay, 5-HT1A; assay type: cell-based
T1 sequence (P08908 1-422): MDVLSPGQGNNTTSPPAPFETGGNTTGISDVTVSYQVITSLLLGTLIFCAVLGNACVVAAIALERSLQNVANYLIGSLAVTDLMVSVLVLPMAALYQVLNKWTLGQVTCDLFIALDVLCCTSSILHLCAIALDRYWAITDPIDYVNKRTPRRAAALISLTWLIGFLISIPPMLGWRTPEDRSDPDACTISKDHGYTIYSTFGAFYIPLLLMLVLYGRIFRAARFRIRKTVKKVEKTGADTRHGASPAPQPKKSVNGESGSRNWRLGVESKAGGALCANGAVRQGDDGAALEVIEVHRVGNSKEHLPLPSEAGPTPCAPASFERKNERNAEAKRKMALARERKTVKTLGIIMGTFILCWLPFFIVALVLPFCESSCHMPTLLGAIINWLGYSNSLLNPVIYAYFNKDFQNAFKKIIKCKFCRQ
Procedure, shortened: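 CHO-Gα16 cells stably expressing human 5-HT1A, plated overnight at 25,000 cells/well in Ham's F12 with 10% FBS. Calcium 5 dye (1:40) in HBSS, 20 mM HEPES, 2.5 mM probenecid, pH 7.4, for 45 min at 37°C. Agonist mode: compound added at 10 s, fluorescence read 90 s. Antagonist mode: 15 min compound pretreatment, then EC50–EC80 5-HT. Three-parameter logistic fit.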

TRPV1 = TRPV1 (Homo sapiens, UniProt Q8NER1); experiment: Calcium mobilization assay, TRPV1; assay type: cell-based
Procedure, shortened: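 HEK293 cells stably expressing human TRPV1, plated overnight at 30,000 cells/well on PEI-coated plates in DMEM-HG with 10% FBS. Calcium 5 dye in HBSS, 20 mM HEPES, 2.5 mM probenecid, pH 7.4, for 45 min at 37°C. Antagonist mode: 15 min compound pretreatment, then EC50–EC80 capsaicin. Agonist mode: compound added directly. Three-parameter logistic fit.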

[2] = tested on: cocaine self-administration; conditions: rats; 5–30 mg/kg i.p.; ref Schmoutz et al., 2012; cited from earlier work
CB2 = CB2 (Homo sapiens, UniProt P34972); experiment: Calcium mobilization assay, CB2; assay type: cell-based
NPS receptors [3] = conditions: calcium mobilization; ref Zhang et al., 2008; cited from earlier work
5HT2B = 5HT2B (Homo sapiens, UniProt P41595); experiment: Calcium mobilization assay, 5-HT2B; assay type: cell-based
Procedure, shortened: (§1)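 Stable human 5-HT2A or 5-HT2B HEK293 cells were plated overnight on PEI-coated plates at 40,000 or 35,000 cells/well in DMEM-HG, 10% FBS, 15 mM HEPES. Calcium 5 dye was loaded for 45 min at 37°C in HBSS/HEPES/probenecid, pH 7.4. Antagonist mode used 15 min compound pretreatment, then EC50–EC80 5-HT. Peak fluorescence change was fit to a three-parameter logistic.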

5HT2A = 5HT2A (Homo sapiens, UniProt P28223); experiment: Calcium mobilization assay, 5-HT2A; assay type: cell-based
Procedure, shortened: as §1

kappa opioid receptor = kappa opioid receptor (Homo sapiens, UniProt P41145); experiment: Calcium mobilization assay, kappa opioid receptor; assay type: cell-based
hTAAR1 = target: T2, hTAAR1 (Homo sapiens, UniProt Q96RJ0); experiment: hTAAR1 cAMP assay; assay type: cell-based
T2 sequence (Q96RJ0 1-339): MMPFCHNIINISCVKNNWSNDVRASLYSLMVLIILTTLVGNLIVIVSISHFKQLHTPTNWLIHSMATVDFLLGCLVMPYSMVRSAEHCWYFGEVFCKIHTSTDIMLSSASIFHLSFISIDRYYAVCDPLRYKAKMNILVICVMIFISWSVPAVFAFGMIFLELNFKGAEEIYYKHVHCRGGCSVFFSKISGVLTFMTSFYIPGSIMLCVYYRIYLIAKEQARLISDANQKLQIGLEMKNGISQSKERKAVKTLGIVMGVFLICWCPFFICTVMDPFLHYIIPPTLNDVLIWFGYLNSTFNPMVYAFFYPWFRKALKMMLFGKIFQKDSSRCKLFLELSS

CaV 3.1 = CaV 3.1 (Homo sapiens, UniProt O43497); experiment: Calcium voltage channel 3.1 calcium mobilization assay; assay type: cell-based
NPS receptors [4] = experiment: In vitro calcium mobilization assay, NPS receptor antagonism; assay type: cell-based; conditions: vs 13 receptors and ion channels of Table 1
APJ (Apelin) = target: T3, APJ (Apelin) (Homo sapiens, UniProt P35414); experiment: Calcium mobilization assay, APJ; assay type: cell-based
T3 sequence (P35414 1-380): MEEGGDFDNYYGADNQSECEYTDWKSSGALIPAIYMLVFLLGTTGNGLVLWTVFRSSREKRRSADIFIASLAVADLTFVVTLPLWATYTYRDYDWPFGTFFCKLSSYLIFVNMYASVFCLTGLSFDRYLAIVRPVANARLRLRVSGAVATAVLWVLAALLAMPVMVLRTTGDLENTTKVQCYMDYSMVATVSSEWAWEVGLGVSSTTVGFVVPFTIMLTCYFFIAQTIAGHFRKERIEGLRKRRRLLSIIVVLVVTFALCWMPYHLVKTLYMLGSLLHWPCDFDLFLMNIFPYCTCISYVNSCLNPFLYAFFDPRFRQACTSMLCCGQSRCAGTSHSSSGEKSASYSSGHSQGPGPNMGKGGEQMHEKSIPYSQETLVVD
Procedure, shortened: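 CHO-Gα16-APJ cells were plated overnight at 30,000 cells/well in DMEM/F12 with 10% FBS and loaded with Calcium 5 dye for 45 min at 37°C. Compound dilutions contained BSA/DMSO: 2.25% BSA/9% DMSO for pretreatment, 0.25% BSA/1% DMSO for treatment. Antagonist mode: 15 min pretreatment, then EC50–EC80 apelin. Fluorescence was read on FLIPR or FlexStation. EC50/IC50 came from a three-parameter logistic fit.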

Sequence of mu opioid receptor (P35372 whole entry): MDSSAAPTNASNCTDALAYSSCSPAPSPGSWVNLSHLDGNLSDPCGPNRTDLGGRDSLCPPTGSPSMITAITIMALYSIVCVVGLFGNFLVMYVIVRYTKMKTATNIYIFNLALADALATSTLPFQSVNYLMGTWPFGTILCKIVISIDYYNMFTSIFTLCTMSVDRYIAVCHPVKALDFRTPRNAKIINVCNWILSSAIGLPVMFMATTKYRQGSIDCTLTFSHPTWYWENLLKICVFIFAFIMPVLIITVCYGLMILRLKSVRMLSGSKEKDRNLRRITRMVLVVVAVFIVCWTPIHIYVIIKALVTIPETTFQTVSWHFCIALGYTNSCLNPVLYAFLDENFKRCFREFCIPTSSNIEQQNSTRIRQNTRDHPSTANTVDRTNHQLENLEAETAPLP
Sequence of CB1 (P21554 whole entry): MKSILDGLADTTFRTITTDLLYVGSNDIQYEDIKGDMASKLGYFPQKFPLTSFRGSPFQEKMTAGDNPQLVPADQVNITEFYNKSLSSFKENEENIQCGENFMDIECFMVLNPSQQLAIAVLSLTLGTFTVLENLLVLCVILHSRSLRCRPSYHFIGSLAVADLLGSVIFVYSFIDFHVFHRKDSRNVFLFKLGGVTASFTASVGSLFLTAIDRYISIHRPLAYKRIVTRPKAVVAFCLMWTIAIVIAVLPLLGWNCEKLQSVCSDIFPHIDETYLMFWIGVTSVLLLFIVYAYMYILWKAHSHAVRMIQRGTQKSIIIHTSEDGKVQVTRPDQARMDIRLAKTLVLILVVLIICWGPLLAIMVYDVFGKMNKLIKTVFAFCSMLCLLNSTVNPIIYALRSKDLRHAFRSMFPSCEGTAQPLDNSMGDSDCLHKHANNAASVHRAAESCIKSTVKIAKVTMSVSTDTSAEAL
Sequence of 5HT2A (P28223 whole entry): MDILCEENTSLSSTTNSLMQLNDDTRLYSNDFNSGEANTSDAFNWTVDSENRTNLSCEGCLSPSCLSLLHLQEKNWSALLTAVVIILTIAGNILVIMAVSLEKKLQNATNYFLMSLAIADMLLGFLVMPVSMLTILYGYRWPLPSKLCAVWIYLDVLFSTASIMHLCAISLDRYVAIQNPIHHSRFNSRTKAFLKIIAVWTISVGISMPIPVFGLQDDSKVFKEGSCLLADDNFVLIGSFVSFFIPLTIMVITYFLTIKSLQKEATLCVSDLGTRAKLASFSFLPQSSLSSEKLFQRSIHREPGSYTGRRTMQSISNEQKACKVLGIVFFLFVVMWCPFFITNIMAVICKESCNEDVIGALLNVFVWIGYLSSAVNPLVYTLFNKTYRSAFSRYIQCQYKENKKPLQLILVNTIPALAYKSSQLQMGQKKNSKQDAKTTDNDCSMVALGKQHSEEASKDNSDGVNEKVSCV
Sequence of CB2 (P34972 whole entry): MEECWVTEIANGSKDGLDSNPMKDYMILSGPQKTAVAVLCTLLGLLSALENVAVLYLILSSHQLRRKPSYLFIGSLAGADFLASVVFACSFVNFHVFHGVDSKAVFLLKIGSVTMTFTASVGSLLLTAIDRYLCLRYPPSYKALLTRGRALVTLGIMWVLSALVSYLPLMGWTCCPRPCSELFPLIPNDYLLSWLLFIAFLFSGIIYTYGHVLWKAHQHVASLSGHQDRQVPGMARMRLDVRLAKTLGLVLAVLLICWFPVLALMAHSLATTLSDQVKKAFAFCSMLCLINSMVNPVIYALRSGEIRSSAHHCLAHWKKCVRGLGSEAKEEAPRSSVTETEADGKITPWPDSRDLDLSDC
Sequence of TRPV1 (Q8NER1 whole entry): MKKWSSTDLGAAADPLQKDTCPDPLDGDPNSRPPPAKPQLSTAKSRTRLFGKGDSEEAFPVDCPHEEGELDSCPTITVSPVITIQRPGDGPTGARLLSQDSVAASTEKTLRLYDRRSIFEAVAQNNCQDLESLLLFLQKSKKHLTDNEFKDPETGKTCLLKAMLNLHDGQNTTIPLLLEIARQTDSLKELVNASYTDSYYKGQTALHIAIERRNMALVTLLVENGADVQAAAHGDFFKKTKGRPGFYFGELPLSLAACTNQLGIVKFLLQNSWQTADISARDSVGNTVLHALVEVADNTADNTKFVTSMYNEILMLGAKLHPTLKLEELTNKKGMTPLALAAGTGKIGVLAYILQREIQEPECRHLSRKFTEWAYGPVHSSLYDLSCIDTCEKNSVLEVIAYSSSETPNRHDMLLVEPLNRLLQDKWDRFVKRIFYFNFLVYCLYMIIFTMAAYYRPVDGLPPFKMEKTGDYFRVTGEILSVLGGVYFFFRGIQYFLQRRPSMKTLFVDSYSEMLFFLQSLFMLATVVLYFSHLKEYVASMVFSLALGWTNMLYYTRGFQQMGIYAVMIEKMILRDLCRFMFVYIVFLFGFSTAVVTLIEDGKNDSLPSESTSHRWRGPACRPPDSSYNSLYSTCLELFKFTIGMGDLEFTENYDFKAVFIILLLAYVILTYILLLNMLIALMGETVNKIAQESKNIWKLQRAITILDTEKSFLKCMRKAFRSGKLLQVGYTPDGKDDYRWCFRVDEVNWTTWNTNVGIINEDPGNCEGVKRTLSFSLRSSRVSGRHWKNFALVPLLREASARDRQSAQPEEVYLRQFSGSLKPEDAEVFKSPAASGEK
Sequence of delta opioid receptor (P41143 whole entry): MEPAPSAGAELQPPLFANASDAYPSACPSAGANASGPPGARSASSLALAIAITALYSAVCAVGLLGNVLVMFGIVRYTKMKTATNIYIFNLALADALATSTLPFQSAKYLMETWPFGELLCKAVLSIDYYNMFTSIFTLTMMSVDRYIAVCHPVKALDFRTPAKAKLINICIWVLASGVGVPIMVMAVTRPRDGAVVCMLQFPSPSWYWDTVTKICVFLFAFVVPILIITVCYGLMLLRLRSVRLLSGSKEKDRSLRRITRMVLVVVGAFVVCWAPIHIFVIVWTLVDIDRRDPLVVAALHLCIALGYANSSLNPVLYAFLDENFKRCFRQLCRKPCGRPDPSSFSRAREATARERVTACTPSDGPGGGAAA
Sequence of kappa opioid receptor (P41145 whole entry): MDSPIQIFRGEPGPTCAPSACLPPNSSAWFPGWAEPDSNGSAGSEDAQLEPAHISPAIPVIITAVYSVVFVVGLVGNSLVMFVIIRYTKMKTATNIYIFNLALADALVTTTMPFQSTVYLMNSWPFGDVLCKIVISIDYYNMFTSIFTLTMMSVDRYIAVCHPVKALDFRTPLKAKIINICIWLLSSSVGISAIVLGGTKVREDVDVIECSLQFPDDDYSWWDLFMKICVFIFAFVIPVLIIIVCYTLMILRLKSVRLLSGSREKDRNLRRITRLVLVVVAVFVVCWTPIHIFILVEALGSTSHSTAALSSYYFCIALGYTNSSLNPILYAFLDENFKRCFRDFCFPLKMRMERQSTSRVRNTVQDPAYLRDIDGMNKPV
Sequence of 5HT2B (P41595 whole entry): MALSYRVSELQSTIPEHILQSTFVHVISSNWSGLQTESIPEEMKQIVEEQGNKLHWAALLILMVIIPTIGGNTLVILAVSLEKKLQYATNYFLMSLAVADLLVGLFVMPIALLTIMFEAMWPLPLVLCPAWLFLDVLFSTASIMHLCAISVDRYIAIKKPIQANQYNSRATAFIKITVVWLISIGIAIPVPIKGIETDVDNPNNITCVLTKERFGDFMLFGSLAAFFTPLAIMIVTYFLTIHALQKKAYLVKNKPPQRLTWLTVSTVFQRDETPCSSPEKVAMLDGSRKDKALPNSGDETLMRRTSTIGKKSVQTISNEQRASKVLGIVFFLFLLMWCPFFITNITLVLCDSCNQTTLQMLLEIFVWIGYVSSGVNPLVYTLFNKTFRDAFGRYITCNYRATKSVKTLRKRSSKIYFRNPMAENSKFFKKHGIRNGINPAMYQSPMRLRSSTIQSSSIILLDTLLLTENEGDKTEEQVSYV

CCCC(C(=O)c1ccc2c(c1)OCO2)N1CCCC1.Cl (racemic) [MDPV, (±)-3,4-methylenedioxypyrovalerone HCl, reference compound]
Effect on ICSS, drug alone (ICSS in rats; 3.2 mg/kg MDPV vs vehicle + vehicle): facilitated ICSS across a broad range of frequencies (1.75–2.05 log Hz)

COC(=O)[C@H]1[C@@H](OC(=O)c2ccccc2)C[C@@H]2CC[C@H]1N2C [Cocaine, (−)-Cocaine HCl, reference compound]
Effect on ICSS, drug alone (ICSS in rats; 10 mg/kg cocaine): facilitated ICSS across a broad range of six frequencies (1.75–2.0 log Hz)

O=C(NCCN1CCCCC1)N1CCN2C(=O)OC(c3ccccc3)(c3ccccc3)C2C1 (stereo not shown) [RTI-118, 3-oxo-1,1-diphenyl-N-(2-(piperidin-1-yl)ethyl)tetrahydro-1H-oxazolo[3,4-a]pyrazine-7(3H)-carboxamide]
IC50 (CaV 3.2): > 10 µM | Reduction in rates of food-maintained responding ([1]; 30 mg/kg): up to 20% | Effect on rates of food-maintained responding ([1]; doses up to 20 mg/kg IP): had no effect on rates of food-maintained responding | EC50 (mu opioid receptor): > 10 µM | IC50 (mu opioid receptor): > 10 µM | EC50 (CB1): > 10 µM | IC50 (CB1): > 10 µM | EC50 (delta opioid receptor): > 10 µM | IC50 (delta opioid receptor): > 10 µM | EC50 (5HT1A): > 10 µM | IC50 (5HT1A): > 10 µM | EC50 (TRPV1): > 10 µM | IC50 (TRPV1): > 10 µM | Effect on cocaine self-administration [2]: dose-dependent and nearly complete elimination of cocaine self-administration | EC50 (CB2): > 10 µM | IC50 (CB2): > 10 µM | Ke value as an antagonist at NPS receptors (NPS receptors [3]): 109 ± 23 nM | EC50 (5HT2B): > 10 µM | IC50 (5HT2B): > 10 µM | EC50 (5HT2A): > 10 µM | IC50 (5HT2A): > 10 µM | Effect on ICSS, drug alone (ICSS in rats; 10 mg/kg RTI-118): significantly increased ICSS at one frequency (1.9 log Hz) | Effect of pretreatment on MDPV-induced facilitation of ICSS (ICSS in rats; 32 mg/kg RTI-118 + 3.2 mg/kg MDPV): did not alter MDPV-induced facilitation of ICSS | Effect on ICSS, drug alone (ICSS in rats; 32 mg/kg RTI-118, first group of rats): significantly decreased ICSS at only one frequency (2.05 log Hz) | Effect on ICSS, drug alone (ICSS in rats; 32 mg/kg RTI-118, second group of rats (MDPV study)): did not significantly alter ICSS at any frequency | Effect on ICSS, drug alone (ICSS in rats; low doses of 3.2–10 mg/kg RTI-118): had little effect on ICSS | Effect of pretreatment on cocaine-induced facilitation of ICSS (ICSS in rats; pretreatment + 10 mg/kg cocaine vs vehicle + 10 mg/kg cocaine): attenuation of cocaine effects was statistically significant only at the highest RTI-118 dose (32 mg/kg) | EC50 (kappa opioid receptor): > 10 µM | IC50 (kappa opioid receptor): > 10 µM | EC50 (hTAAR1): > 10 µM | IC50 (hTAAR1): > 10 µM | IC50 (CaV 3.1): > 10 µM | Selectivity for NPS receptors relative to the other targets (NPS receptors [4]): at least 100 fold | EC50 (APJ (Apelin)): > 10 µM | IC50 (APJ (Apelin)): > 10 µM
